Reference: ChEMBL document CHEMBL1130336, “Polyanion inhibitors of human immunodeficiency virus and other viruses. 6. Micelle-like anti-HIV polyanionic compounds based on a carbohydrate core” (J Med Chem, 1997)

Legend:
[1] = tested on: CEM-4; assay: Concentration required to reduce the viability of uninfected CEM-4 cells by 50%; format: functional; details: Homo sapiens
How it was run: (§1)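 Cytotoxicity in uninfected CEM-4 or MT-4 cells, measured as inhibition of cell growth. The value is the concentration that lowers viability by 50%.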

[2] = tested on: CEM-4; assay: Inhibitory concentration required to inhibit HIV-induced cytopathicity in CEM-4 cells by 50%; format: functional, cell-based; details: Homo sapiens
How it was run: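 CEM-4 cells infected with HIV-1 (strain HTLV-III_B/LAI). The end point is 50% inhibition of HIV-induced cytopathicity.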

[3] = tested on: E6SM; assay: Concentration required to cause a microscopically detectable alteration of normal E6SM cell morphology; format: functional, cell-based; details: Homo sapiens, read-out: IC50
How it was run: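 Minimum cytotoxic concentration, read microscopically as the level that causes a detectable alteration of normal cell morphology.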

[4] = tested on: E6SM; assay: Concentration required to reduce herpes simplex virus-1TK( B2006) inducted cytopathicity by 50% (E6SM cells); format: functional, cell-based; details: Homo sapiens
How it was run: (§2)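 Virus was added in the presence of compound, and the cells were incubated until cytopathic effect was scored. The value is the concentration that reduces virus-induced CPE by 50%.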

[5] = tested on: E6SM; assay: Concentration required to reduce herpes simplex virus-1TK (F) inducted cytopathicity by 50% (E6SM cells); format: functional, cell-based; details: Homo sapiens; how it was run: as §2
[6] = tested on: E6SM; assay: Concentration required to reduce herpes simplex virus-1TK (KOS) inducted cytopathicity by 50% (E6SM cells); format: functional, cell-based; details: Homo sapiens; how it was run: as §2
[7] = tested on: E6SM; assay: Concentration required to reduce herpes simplex virus-1TK (McIntyre) inducted cytopathicity by 50% (E6SM cells); format: functional, cell-based; details: Homo sapiens; how it was run: as §2
[8] = tested on: E6SM; assay: Concentration required to reduce herpes simplex virus-1TK (VMW1837) inducted cytopathicity by 50% (E6SM cells); format: functional, cell-based; details: Homo sapiens; how it was run: as §2
[9] = tested on: E6SM; assay: Concentration required to reduce herpes simplex virus-2(196) inducted cytopathicity by 50% (E6SM cells); format: functional, cell-based; details: Homo sapiens; how it was run: as §2
[10] = tested on: E6SM; assay: Concentration required to reduce herpes simplex virus-2(G) inducted cytopathicity by 50% (E6SM cells); format: functional, cell-based; details: Homo sapiens; how it was run: as §2
[11] = tested on: Vaccinia virus; assay: Concentration required to reduce vaccinia virus-inducted cytopathicity by 50% (E6SM cells); format: functional, organism-based, Orthopoxvirus vaccinia; details: Orthopoxvirus vaccinia, E6SM
[12] = tested on: Human immunodeficiency virus 1; assay: Concentration required to inhibit by 50% human immunodeficiency virus-1 induced syncytium formation upon coculturing persistently HIV-infected HUT-78 cells with MOLT-4 cells; format: functional, organism-based; details: Human immunodeficiency virus 1, MOLT-4
How it was run: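 MOLT-4 (clone 8) cells at 1 × 10^6 cells/mL, cocultured with an equal number of persistently infected HUT-78/HIV-1 or HUT-78/HIV-2 cells across a range of compound concentrations. Giant cells were counted under the microscope after 24 h of cocultivation. The value is the concentration giving 50% inhibition of syncytium formation.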

[13] = tested on: HEL; assay: Concentration required to inhibit HEL cell growth by 50%; format: functional, cell-based; details: Homo sapiens
[14] = tested on: HEL; assay: Concentration required to reduce human cytomegalo virus(AD-169) inducted cytopathicity by 50% (HEL cells); format: functional, cell-based; how it was run: as §2
[15] = tested on: HEL; assay: Concentration required to reduce human cytomegalo virus(Davis) inducted cytopathicity by 50% (HEL cells); format: functional, cell-based; how it was run: as §2
[16] = tested on: HeLa; assay: Concentration required to reduce Coxsackie virus-inducted cytopathicity by 50% (HeLa cells); format: functional, cell-based; details: Homo sapiens
[17] = tested on: HeLa; assay: Concentration required to reduce polio-1 virus-inducted cytopathicity by 50% (HeLa cells); format: functional, cell-based; details: Homo sapiens
[18] = tested on: HeLa; assay: Concentration required to reduce vesicular stomatitis virus-inducted cytopathicity by 50% (HeLa cells); format: functional, cell-based; details: Homo sapiens
[19] = tested on: MT4; assay: Concentration required to reduce the viability of uninfected MT-4 cells by 50%; format: functional; details: Homo sapiens; how it was run: as §1
[20] = tested on: MT4; assay: Concentration required to inhibit human immunodeficiency virus-2 induced cytopathicity in MT-4 cells by 50%; format: functional, cell-based
How it was run: (§3)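 MT-4 cells infected with HIV-1 (strain HTLV-III_B/LAI) or HIV-2 (strain LAV_ROD). The end point is 50% inhibition of virus-induced cytopathicity.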

[21] = tested on: Vero; assay: Concentration required to cause a microscopically detectable alteration of normal Vero cell morphology; format: functional, cell-based; details: Chlorocebus sabaeus
[22] = tested on: Vero; assay: Concentration required to reduce Coxsackie virus-inducted cytopathicity by 50% (Vero cells); format: functional, cell-based; details: Chlorocebus sabaeus
[23] = tested on: Vero; assay: Concentration required to reduce Junin virus-inducted cytopathicity by 50% (Vero cells); format: functional, cell-based; details: Chlorocebus sabaeus
[24] = tested on: Vero; assay: Concentration required to reduce forest virus-inducted cytopathicity by 50% (Vero cells); format: functional, cell-based; details: Chlorocebus sabaeus
[25] = tested on: Vero; assay: Concentration required to reduce Tacaribe virus-inducted cytopathicity by 50% (Vero cells); format: functional, cell-based; details: Chlorocebus sabaeus
[26] = tested on: Vero; assay: Concentration required to reduce parainfluenza-3 virus-inducted cytopathicity by 50% (Vero cells); format: functional, cell-based; details: Chlorocebus sabaeus
[27] = tested on: Vero; assay: Concentration required to reduce reovirus-1 inducted cytopathicity by 50% (Vero cells); format: functional, cell-based; details: Chlorocebus sabaeus
[28] = tested on: Vero; assay: Concentration required to reduce sindbis virus-inducted cytopathicity by 50% (Vero cells); format: functional, cell-based; details: Chlorocebus sabaeus
[29] = tested on: MT4; assay: Concentration required to inhibit human immunodeficiency virus-1 induced cytopathicity in MT-4 cells by 50%; format: functional, cell-based; how it was run: as §3
[30] = tested on: E6SM; assay: Concentration required to reduce herpes simplex virus-2(Lyons) inducted cytopathicity by 50% (E6SM cells); format: functional, cell-based; details: Homo sapiens; how it was run: as §2
[31] = tested on: HeLa; assay: Concentration required to cause a microscopically detectable alteration of normal Hela cell morphology; format: functional, cell-based; details: Homo sapiens
[32] = tested on: Human immunodeficiency virus 2; assay: Concentration required to inhibit by 50% human immunodeficiency virus-2 induced syncytium formation upon coculturing persistently HIV-infected HUT-78 cells with MOLT-4 cells; details: HUT-78, MOLT-4

Row | Compound | CC50 [1] | IC50 [2] | minimum cytotoxic concentration [3] | IC50 [4] | IC50 [6] | IC50 [8] | IC50 [10] | IC50 [11] | IC50 [12] | IC50 [13] | IC50 [16] | IC50 [18] | CC50 [19] | IC50 [20] | IC50 [21] | IC50 [22] | IC50 [23] | IC50 [25] | IC50 [26] | IC50 [27] | also measured
1 | O=C(O)CC(SCCCOC[C@H]1O[C@@H](OCCCSC(CC(=O)O)C(=O)O)[C@H](OCCCSC(CC(=O)O)C(=O)O)[C@@H](OCCCSC(CC(=O)O)C(=O)O)[C@@H]1OCCCSC(CC(=O)O)C(=O)O)C(=O)O (stereo partly specified) | > 74 µM | > 74 µM | > 296 µM | > 296 µM | > 296 µM | > 296 µM | > 296 µM | > 296 µM | > 185 µM | > 37 µM | > 148 µM | > 148 µM | > 185 µM | > 185 µM | > 148 µM | > 148 µM | > 37 µM | > 37 µM | > 148 µM | > 148 µM | IC50 [5]: > 296 µM; IC50 [7]: > 296 µM; IC50 [9]: > 296 µM; IC50 [14]: > 37 µM; IC50 [15]: > 37 µM; IC50 [17]: > 148 µM; IC50 [24]: > 148 µM; IC50 [28]: > 148 µM; IC50 [29]: 85.9 µM; IC50 [30]: > 296 µM
2 | O=C(O)CC(SCCCOC[C@H]1O[C@@H](O[C@H]2[C@H](OCCCSC(CC(=O)O)C(=O)O)[C@@H](OCCCSC(CC(=O)O)C(=O)O)[C@@H](OCCCSC(CC(=O)O)C(=O)O)O[C@@H]2COCCCSC(CC(=O)O)C(=O)O)[C@H](OCCCSC(CC(=O)O)C(=O)O)[C@@H](OCCCSC(CC(=O)O)C(=O)O)[C@@H]1OCCCSC(CC(=O)O)C(=O)O)C(=O)O (stereo partly specified) |  |  | > 181 µM | 68 µM | 136 µM | > 181 µM | 136 µM | > 181 µM | 3.61 µM | > 22 µM | > 181 µM | > 181 µM | > 56.4 µM | 4.47 µM | > 181 µM | > 181 µM | > 22 µM | > 22 µM | > 181 µM | > 181 µM | IC50 [14]: 6.3 µM; IC50 [15]: 3.6 µM; IC50 [31]: > 181 µM; IC50 [28]: > 181 µM; IC50 [29]: 0.37 µM; IC50 [32]: 54.2 µM
3 | CO[C@H]1O[C@H](COCCCSC(CC(=O)O)C(=O)O)[C@@H](OCCCSC(CC(=O)O)C(=O)O)[C@@H](OCCCSC(CC(=O)O)C(=O)O)[C@H]1OCCCSC(CC(=O)O)C(=O)O (stereo partly specified) | > 265 µM | 69 µM |  |  |  |  |  |  |  |  |  |  |  |  |  |  |  |  |  |  | 
4 | CO[C@H]1O[C@H](COCCCSCCC(=O)O)[C@@H](OCCCSCCC(=O)O)[C@@H](OCCCSCCC(=O)O)[C@H]1OCCCSCCC(=O)O | > 346 µM | > 346 µM |  |  |  |  |  |  |  |  |  |  |  |  |  |  |  |  |  |  | 
5 | O=C(O)CCSCCCOC[C@H]1O[C@@H](OCCCSCCC(=O)O)[C@H](OCCCSCCC(=O)O)[C@@H](OCCCSCCC(=O)O)[C@@H]1OCCCSCCC(=O)O | > 98 µM | > 98 µM |  |  |  |  |  |  |  |  |  |  |  |  |  |  |  |  |  |  | 
6 | CO[C@H]1O[C@H](COCCCSCC(=O)O)[C@@H](OCCCSCC(=O)O)[C@@H](OCCCSCC(=O)O)[C@H]1OCCCSCC(=O)O | > 370 µM | > 370 µM |  |  |  |  |  |  |  |  |  |  |  |  |  |  |  |  |  |  | 
7 | O=C(O)CC(SCCCOC[C@H]1O[C@@H](O[C@H]2[C@H](OCCCSC(CC(=O)O)C(=O)O)[C@@H](OCCCSC(CC(=O)O)C(=O)O)C(OCCCSC(CC(=O)O)C(=O)O)O[C@@H]2COCCCSC(CC(=O)O)C(=O)O)[C@H](OCCCSC(CC(=O)O)C(=O)O)[C@@H](OCCCSC(CC(=O)O)C(=O)O)[C@@H]1OCCCSC(CC(=O)O)C(=O)O)C(=O)O (stereo partly specified) |  |  | > 181 µM | 45 µM | > 181 µM | > 181 µM | > 45 µM | > 181 µM | 1.8 µM | > 22 µM | > 181 µM | > 181 µM | > 56.4 µM | 4.17 µM | > 181 µM | > 181 µM | > 22 µM | > 22 µM | > 181 µM | > 181 µM | IC50 [14]: 1.4 µM; IC50 [15]: 0.4 µM; IC50 [31]: > 181 µM; IC50 [28]: > 181 µM; IC50 [29]: 0.04 µM; IC50 [32]: 54.2 µM
8 | O=C(O)CCSCCCOC[C@H]1O[C@@](COCCCSCCC(=O)O)(O[C@H]2O[C@H](COCCCSCCC(=O)O)[C@@H](OCCCSCCC(=O)O)[C@H](OCCCSCCC(=O)O)[C@H]2OCCCSCCC(=O)O)[C@@H](OCCCSCCC(=O)O)[C@@H]1OCCCSCCC(=O)O | > 59.3 µM | > 59.3 µM | > 237 µM | > 237 µM | > 237 µM | > 237 µM | > 237 µM | > 237 µM | > 148 µM | > 30 µM | > 119 µM | > 119 µM | > 148 µM | > 148 µM | > 119 µM | > 59 µM | > 12 µM | > 12 µM | > 59 µM | > 59 µM | IC50 [5]: > 237 µM; IC50 [7]: > 237 µM; IC50 [9]: > 237 µM; IC50 [31]: > 119 µM; IC50 [17]: > 119 µM; IC50 [24]: > 59 µM; IC50 [28]: > 59 µM; IC50 [29]: 29 µM; IC50 [30]: > 119 µM; IC50 [32]: > 148 µM
